This passage reports IC50, inhibition and Activity results from ChEMBL document CHEMBL3271933, “Inhibitors of hepatic mixed function oxidase. 3. Inhibition of hepatic microsomal aniline hydroxylase and aminopyrine demethylase by 2,6- and 2,4-dihydroxyphenyl alkyl ketones and related compounds” (J Med Chem, 1977).

A short description of test [1]: Inhibition of aminopyrine demethylase activity of mixed function oxidase system in Wistar rat liver microsomes assessed as conversion of aminopyrine to 4-aminoantipyrine after 20 mins. Particulars: read-out: I50. The gist of the method: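 Microsomes from phenobarbitone-pretreated male Wistar rats, with the same NADPH-generating cofactors. Incubation in 3.0 mL containing aminopyrine 1.5 μmol and 5.6 mg protein in pH 7.4 phosphate, 20 min. 4-Aminoantipyrine formed was assayed. Benzyl ethers added in DMSO; other inhibitors usually in water. I50 taken from 5–7 inhibitor levels, means of duplicates.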

The nature of test [2]: Inhibition of aniline hydroxylase activity of mixed function oxidase system in Wistar rat liver microsomes assessed as conversion of aniline to p-aminophenol after 10 mins. Particulars: read-out: I50.
The species named for test [3] is Rattus norvegicus. Nature of the test: Inhibition of aniline hydroxylase activity of mixed function oxidase system in Wistar rat liver microsomes assessed as conversion of aniline to p-aminophenol at 10^-3 M after 10 mins. A general note: Liver microsomes are a subcellular fraction often used to study metabolism.
Test [4] relates to Mus musculus. The test can be described thus: In vivo inhibition of mixed function oxidase system in mouse assessed as increase in zoxazolamine-induced paralysis time at 100 mg/kg, ip pretreated for 10 mins followed by zoxazolamine-challenge relative to control. Details: scale not given: the % may be the effect or the level left. As to conditions: route intraperitoneal.
In test [5] the test system is Mus musculus. Nature of the test: In vivo inhibition of mixed function oxidase system in mouse assessed as prolongation of hexobarbital-induced sleeping time at 100 mg/kg, ip pretreated for 10 mins followed by hexobarbital-challenge relative to control. As to conditions: route intraperitoneal. The arrangement: scale not given: the % may be the effect or the level left.

Where a name gives a salt, the structure may show the parent alone. Active and inactive are the calls of the source. The rule behind the calls is not given here.

`CCCC(C(=O)OCCN(CC)CC)(c1ccccc1)c1ccccc1` [PROADIFEN HYDROCHLORIDE]: the results for the IC50 in test [1] and in test [2] were 6 µM and 290 µM, respectively.

With `O=Cc1ccc(O)cc1O`, the IC50 in test [1] came to 1100 µM; in test [2] it was 1400 µM.

With `CCC(=O)c1ccc(OC)cc1O`, the inhibition result in test [3] was “inactive”. Also, the IC50 in test [1] came out at 170 µM.

As to `O=Cc1c(O)cccc1O`, the IC50 is 650 µM in test [1] and 200 µM in test [2].

Take `CC(=O)c1c(O)cccc1OCc1ccccc1`: the Activity is listed as 156% in test [4] and 170% in test [5]. Further, the IC50 is 80 µM in test [1] and 190 µM in test [2].

Take `CC(=O)c1ccc(O)cc1O`: the values for the Activity in test [4] and in test [5] were 77% and 127%, respectively. Further, the results for the IC50 in test [1] and in test [2] were 520 µM and 700 µM, respectively.

As for `CCCCOCCOCCOCc1cc2c(cc1CCC)OCO2` [PIPERONYL BUTOXIDE], the IC50 in test [1] and in test [2] was 420 µM in each case.

As to `CC(=O)c1c(O)cccc1O`, the Activity came to 164% in test [4] and 190% in test [5]. Besides, the results for the IC50 in test [1] and in test [2] were 140 µM and 210 µM, respectively.

For `CCC(=O)c1ccc(O)cc1O`, the IC50 was found to be 160 µM in test [1] and 750 µM in test [2].

Turning to `COc1cccc(O)c1C(C)=O`, the Activity in test [5] came out at 233%. Further, the values for the IC50 in test [1] and in test [2] were 90 µM and 200 µM, respectively.

Turning to `CC(=O)c1ccccc1O`, the results for the IC50 in test [1] and in test [2] were 320 µM and 390 µM, respectively.
